According to ChEMBL document CHEMBL4014343 (J Med Chem, 2017):
pIC50: −log10 of the molar value. Calls of active or inactive are those of the source. No cut-off for these calls is given here.

Tests used:
[1] = target: T1, Glycogen synthase kinase-3 beta (Homo sapiens, UniProt P49841); assay: Inhibition of human N-terminal GST/His6-tagged GSK3beta (M1 to T420 residues) expressed in baculovirus infected sf9 cells using RBER-IRStide as substrate by filter binding assay
[2] = target: Cyclin-dependent kinase 5/CDK5 activator 1 (Homo sapiens, UniProt Q00535); assay: Inhibition of recombinant human N-terminal GST-tagged CDK5 (M1 to P292 residues)/p35NCK (M1 to R307 residues) expressed in baculovirus infected sf9 cells using RB-CTF as substrate by filter binding assay
MCF7 [3] = assay: Antiproliferative activity against human MCF7 cells after 3 days by SRB assay; type: functional, cell-based
[4] = Antiproliferative activity against human LXFL 529L cells after 3 days by SRB assay; type: functional, cell-based; conditions: Homo sapiens, LXFL 529L, 72 h
[5] = Solubility of the compound in water by spectrophotometric method; type: physicochemical
Method in brief: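 Ethanol standard solutions define absorbance maxima; aqueous solubility then quantified spectrophotometrically at that maximum by calibration.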

[6] = target: T2, Insulin-like growth factor 1 receptor (Homo sapiens, UniProt P08069); assay: Inhibition of IGF1R (unknown origin) by ADP-Glo assay
Method in brief: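 Isolated IGF-1R activity measured by luminescent ADP-Glo readout per manufacturer's protocol; IC50 from concentration-response (mean ± deviation reported).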

KM12 = assay: Growth inhibition of human KM12 cells incubated for 48 hrs by sulforhodamine B assay; type: functional; conditions: KM12, 48 h
MCF7 [7] = assay: Growth inhibition of human MCF7 cells incubated for 48 hrs by sulforhodamine B assay; type: functional; conditions: MCF7, 48 h
MDA-MB-231 = assay: Growth inhibition of human MDA-MB-231 cells incubated for 48 hrs by sulforhodamine B assay; type: functional; conditions: MDA-MB-231, 48 h
BT-549 = assay: Growth inhibition of human BT549 cells incubated for 48 hrs by sulforhodamine B assay; type: functional; conditions: BT-549, 48 h
[8] = target: T2, Insulin-like growth factor 1 receptor; assay: Inhibition of IGF1R (unknown origin)
CDK2/Cyclin A2 [9] = target: T3, CDK2/Cyclin A2 (Homo sapiens, UniProt P24941); assay: Inhibition of full length human C-terminal His6-tagged CDK2/N-terminal GST-tagged CyclinA expressed in baculovirus infected sf21 cells after 10 mins in presence of [gamma32P]ATP by beta counting method
[10] = target: T4, Cyclin-dependent kinase 2/cyclin E1 (Homo sapiens, UniProt P24941); assay: Inhibition of full length human C-terminal His6-tagged CDK2/N-terminal GST-tagged CyclinE expressed in baculovirus infected sf21 cells after 10 mins in presence of [gamma32P]ATP by beta counting method
[11] = target: T1, Glycogen synthase kinase-3 beta; assay: Inhibition of recombinant GSK3beta (unknown origin) after 10 mins in presence of [gamma32P]ATP by beta counting method
Method in brief: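 Recombinant kinase with 0.4 μCi [γ-32P]ATP per vial, 10 min at 30 °C; spotted on P81 paper, washed in 0.75% phosphoric acid, counted by β-scintillation. IC50 by linear regression versus solvent control; duplicates, ≥3 independent experiments.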

CDK2/Cyclin A2 [12] = target: T3, CDK2/Cyclin A2; assay: Inhibition of CDK2/CyclinA (unknown origin)
[13] = target: T4, Cyclin-dependent kinase 2/cyclin E1; assay: Inhibition of CDK2/CyclinE (unknown origin)
[14] = target: Cyclin-dependent kinase 4/cyclin D1 (Homo sapiens, UniProt P11802); assay: Inhibition of CDK4/Cyclin D1 (unknown origin)
[15] = target: T2, Insulin-like growth factor 1 receptor; assay: Inhibition of IGF1R phosphorylation at Tyr1161 residue in human MCF7 cells at 10 uM after 1 hr by Hoechst 33258 staining based immunohistochemical analysis; type: cell-based
Method in brief: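 MCF7 treated 1 h (test agent 1 μM; PI3K inhibitor 10 μM; 0.1% DMSO mock), fixed in 4% PFA 15 min, permeabilised/blocked, anti-p-IGF-1R Y1161 (1:200) overnight at 4 °C, Alexa 594 secondary 1 h, nuclei with Hoechst 33258 (1 μg/mL).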

T2 sequence (P08069 31-736 limits assumed): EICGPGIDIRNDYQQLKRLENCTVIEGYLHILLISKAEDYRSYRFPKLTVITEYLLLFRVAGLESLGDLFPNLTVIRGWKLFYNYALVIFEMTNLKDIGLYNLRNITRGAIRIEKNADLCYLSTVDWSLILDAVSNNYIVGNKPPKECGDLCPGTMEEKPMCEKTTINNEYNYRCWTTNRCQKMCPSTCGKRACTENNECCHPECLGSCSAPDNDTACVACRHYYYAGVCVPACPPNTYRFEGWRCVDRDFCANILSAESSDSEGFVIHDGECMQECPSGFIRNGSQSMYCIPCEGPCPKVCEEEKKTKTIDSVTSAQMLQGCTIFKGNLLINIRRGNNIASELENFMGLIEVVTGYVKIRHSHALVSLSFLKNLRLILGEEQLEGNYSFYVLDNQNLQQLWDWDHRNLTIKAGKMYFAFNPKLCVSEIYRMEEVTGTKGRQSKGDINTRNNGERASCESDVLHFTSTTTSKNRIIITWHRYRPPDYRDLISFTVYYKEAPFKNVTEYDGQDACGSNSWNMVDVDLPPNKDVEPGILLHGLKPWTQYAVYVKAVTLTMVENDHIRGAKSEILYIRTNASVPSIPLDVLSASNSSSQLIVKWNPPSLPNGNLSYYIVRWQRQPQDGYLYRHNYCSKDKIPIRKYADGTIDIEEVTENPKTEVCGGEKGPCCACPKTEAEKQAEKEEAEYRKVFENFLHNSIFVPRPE
T2 sequence (P08069 741-1367 limits assumed): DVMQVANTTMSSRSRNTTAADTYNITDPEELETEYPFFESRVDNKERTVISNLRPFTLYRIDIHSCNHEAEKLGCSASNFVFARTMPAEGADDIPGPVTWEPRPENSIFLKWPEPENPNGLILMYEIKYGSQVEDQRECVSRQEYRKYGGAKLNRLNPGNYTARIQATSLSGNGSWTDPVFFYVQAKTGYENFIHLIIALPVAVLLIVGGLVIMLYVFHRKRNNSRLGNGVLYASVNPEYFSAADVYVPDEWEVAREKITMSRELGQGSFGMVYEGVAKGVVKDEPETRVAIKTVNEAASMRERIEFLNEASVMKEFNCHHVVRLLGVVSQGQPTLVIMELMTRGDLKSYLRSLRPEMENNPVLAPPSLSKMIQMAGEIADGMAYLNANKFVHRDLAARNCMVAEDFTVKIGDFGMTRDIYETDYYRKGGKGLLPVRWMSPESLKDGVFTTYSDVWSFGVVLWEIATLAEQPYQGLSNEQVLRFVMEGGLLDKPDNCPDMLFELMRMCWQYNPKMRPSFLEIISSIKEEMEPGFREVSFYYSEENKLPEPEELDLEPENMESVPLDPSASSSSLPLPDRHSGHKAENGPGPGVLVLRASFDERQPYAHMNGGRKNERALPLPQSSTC
T1 sequence (P49841 whole entry, the tested form may be a part): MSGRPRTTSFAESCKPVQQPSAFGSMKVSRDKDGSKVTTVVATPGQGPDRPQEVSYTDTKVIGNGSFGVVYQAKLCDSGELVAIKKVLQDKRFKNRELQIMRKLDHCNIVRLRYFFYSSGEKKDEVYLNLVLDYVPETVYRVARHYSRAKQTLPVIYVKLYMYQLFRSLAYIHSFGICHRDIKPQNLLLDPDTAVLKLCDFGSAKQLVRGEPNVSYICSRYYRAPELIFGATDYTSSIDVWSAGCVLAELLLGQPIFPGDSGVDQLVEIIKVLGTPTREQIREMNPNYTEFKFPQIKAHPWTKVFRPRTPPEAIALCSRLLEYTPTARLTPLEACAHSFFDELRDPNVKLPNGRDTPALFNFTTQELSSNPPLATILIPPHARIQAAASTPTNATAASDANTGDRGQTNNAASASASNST
Cyclin-dependent kinase 4/cyclin D1, sequence (P11802 whole entry): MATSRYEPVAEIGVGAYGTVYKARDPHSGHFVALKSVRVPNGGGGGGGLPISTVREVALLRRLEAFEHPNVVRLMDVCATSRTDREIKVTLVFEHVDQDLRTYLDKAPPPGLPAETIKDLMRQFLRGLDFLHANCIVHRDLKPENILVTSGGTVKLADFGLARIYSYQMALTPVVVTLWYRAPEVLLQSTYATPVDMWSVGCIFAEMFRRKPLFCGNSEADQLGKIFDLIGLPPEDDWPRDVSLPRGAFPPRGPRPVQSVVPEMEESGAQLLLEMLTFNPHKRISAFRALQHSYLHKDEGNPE
Cyclin-dependent kinase 4/cyclin D1, sequence (P24385 whole entry, further chain): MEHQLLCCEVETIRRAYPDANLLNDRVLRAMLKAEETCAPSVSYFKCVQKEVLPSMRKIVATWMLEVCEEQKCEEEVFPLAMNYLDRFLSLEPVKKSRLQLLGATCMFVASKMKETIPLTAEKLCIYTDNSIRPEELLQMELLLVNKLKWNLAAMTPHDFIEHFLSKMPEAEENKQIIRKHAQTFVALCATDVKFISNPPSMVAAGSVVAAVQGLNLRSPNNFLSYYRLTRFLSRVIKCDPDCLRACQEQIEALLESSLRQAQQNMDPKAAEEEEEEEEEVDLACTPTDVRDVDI
Cyclin-dependent kinase 5/CDK5 activator 1, sequence (Q00535 whole entry, the tested form may be a part): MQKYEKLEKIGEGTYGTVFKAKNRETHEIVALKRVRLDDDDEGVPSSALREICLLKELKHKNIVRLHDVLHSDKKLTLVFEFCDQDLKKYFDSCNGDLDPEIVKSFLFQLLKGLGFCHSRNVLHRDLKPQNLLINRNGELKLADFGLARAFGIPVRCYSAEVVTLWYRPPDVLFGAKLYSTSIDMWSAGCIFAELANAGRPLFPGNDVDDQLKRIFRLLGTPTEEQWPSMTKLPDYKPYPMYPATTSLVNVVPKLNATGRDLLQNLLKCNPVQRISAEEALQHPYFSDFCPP
Cyclin-dependent kinase 5/CDK5 activator 1, sequence (Q15078 whole entry, further chain, the tested form may be a part): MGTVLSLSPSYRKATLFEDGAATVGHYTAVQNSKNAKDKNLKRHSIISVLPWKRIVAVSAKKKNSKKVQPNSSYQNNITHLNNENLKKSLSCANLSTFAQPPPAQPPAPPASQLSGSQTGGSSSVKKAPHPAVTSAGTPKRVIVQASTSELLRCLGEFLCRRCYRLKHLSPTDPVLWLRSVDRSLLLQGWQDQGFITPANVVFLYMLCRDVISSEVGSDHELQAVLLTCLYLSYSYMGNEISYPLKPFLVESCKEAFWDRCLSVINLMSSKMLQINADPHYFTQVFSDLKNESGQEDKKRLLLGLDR

`CN1CCN(CCO/N=C2/C(=C3/C(=O)Nc4cc(Br)ccc43)Nc3ccccc32)CC1` showed a pIC50 [1] of 8.30 and a pIC50 [2] of 6.30.
For `CN1CCN(CCO/N=C2/C(=C3/C(=O)Nc4ccccc43)Nc3ccccc32)CC1.Cl`, the pIC50 (MCF7 [3]; mcf7) was 6.07, the pIC50 [4] was 5.96 and the solubility [5] was > 25 mg/mL. The pIC50 [6] was 6.77, the GI50 (KM12) was 0.08 µM and the GI50 (MCF7 [7]) was 0.59 µM. For the same compound, the GI50 (MDA-MB-231) was 2.14 µM and the GI50 (BT-549) was 3.19 µM.
With `O=C1Nc2ccccc2/C1=C1/Nc2ccccc2C1=O` [INDIRUBIN] the pIC50 [8] was < 3.00, the pIC50 (MCF7 [3]; Homo sapiens, MCF7, 72 h) was 5.00 and the pIC50 (CDK2/Cyclin A2 [9]) was 5.66. The pIC50 [10] was 5.12, the pIC50 [11] was 6.22 and the pIC50 (CDK2/Cyclin A2 [12]) was 5.12. The pIC50 [13] was 5.66 and the pIC50 [14] was 4.92.
With `O=c1cc(N2CCOCC2)oc2c(-c3ccccc3)cccc12` the inhibition [15] was “Active”.
